Drawing on ChEMBL document CHEMBL1129449 (J Med Chem, 1996), this text covers Ki for 17 molecules.

One assay deals with D(1A) dopamine receptor (Rattus norvegicus, UniProt P18901). Put plainly: Binding affinity at Dopamine receptor D1 in rat neostriatum by [3H]-SCH- 23390 displacement. It is filed as tissue-based, Striatum. Summed up: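 Tissue: sections of neostriatum from male Sprague–Dawley rats (250–300 g). Test substances dissolved in distilled water. Values are mean ± SEM of five to seven independent experiments, each run in triplicate.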

In the next assay the target is D(2) dopamine receptor (Rattus norvegicus, UniProt P61169). Put plainly: Binding affinity at Dopamine receptor D2 in rat neostriatum frozen sections by [3H]-spiperone displacement.
Chain of D(2) dopamine receptor (P61169 whole entry): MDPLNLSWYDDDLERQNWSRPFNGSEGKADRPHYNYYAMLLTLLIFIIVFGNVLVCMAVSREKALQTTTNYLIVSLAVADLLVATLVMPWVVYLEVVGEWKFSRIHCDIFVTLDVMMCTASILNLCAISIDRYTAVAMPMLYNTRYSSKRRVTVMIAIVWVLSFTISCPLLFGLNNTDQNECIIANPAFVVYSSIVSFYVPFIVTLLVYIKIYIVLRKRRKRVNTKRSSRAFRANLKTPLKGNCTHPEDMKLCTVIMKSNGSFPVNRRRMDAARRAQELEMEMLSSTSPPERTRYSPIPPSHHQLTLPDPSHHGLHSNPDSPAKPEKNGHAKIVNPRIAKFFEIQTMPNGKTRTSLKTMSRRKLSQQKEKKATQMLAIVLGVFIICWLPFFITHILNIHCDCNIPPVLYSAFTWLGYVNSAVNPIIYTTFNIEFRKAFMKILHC

Chain of D(1A) dopamine receptor (P18901 whole entry): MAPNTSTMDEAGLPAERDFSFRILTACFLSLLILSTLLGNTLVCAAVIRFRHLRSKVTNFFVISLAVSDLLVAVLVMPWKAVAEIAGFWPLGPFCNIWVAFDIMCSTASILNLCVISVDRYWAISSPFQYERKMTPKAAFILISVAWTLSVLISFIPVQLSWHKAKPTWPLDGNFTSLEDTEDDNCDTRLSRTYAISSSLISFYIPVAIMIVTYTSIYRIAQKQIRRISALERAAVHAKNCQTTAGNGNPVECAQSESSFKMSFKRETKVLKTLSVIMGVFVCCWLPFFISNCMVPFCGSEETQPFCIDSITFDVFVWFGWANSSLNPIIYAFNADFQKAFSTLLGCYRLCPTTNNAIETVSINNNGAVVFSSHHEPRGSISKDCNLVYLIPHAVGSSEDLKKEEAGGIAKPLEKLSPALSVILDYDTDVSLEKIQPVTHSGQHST

Regarding `C[C@@]1(c2ccccc2)c2cc(O)c(O)cc2C[C@@]1(C)N`, the Ki was 5.5 nM on D(1A) dopamine receptor and greater than 1000 nM on D(2) dopamine receptor.
As to `N[C@@H]1Cc2ccc(O)cc2[C@H]1c1ccccc1` (stereo in doubt; (+)-14a), the Ki on D(1A) dopamine receptor is 2.5 nM; at D(2) dopamine receptor, 0.59 nM.
Take `C=CCN(C)[C@@H]1Cc2ccc(O)cc2[C@H]1c1ccccc1` (stereo in doubt; (+)-16a): the Ki on D(1A) dopamine receptor came to 3 nM; on D(2) dopamine receptor, 37.5 nM.
The like results for `CCCN(CCC)[C@@H]1Cc2ccc(O)cc2[C@H]1c1ccccc1` (stereo in doubt; (+)-15a) were, in that order, 28.5 nM and 51.5 nM.
Consider `N[C@@H]1Cc2cc(O)ccc2[C@H]1c1ccccc1` (stereo in doubt; (+)-14b), for which the inhibition constant Ki on D(1A) dopamine receptor is 1.87 nM; at D(2) dopamine receptor it was greater than 1000 nM.
`N[C@@H]1Cc2cc(O)ccc2[C@H]1c1ccccc1` (stereo in doubt; (-)-14b): the Ki on D(1A) dopamine receptor is 18.7 nM; on D(2) dopamine receptor it was greater than 1000 nM.
Regarding `CCCN(CCC)[C@@H]1Cc2cc(O)ccc2[C@H]1c1ccccc1` (stereo in doubt; (-)-15b), the Ki at D(1A) dopamine receptor is 1.76 nM; on D(2) dopamine receptor, greater than 1000 nM.
As for `CCCN(C)[C@@H]1Cc2ccc(O)cc2[C@H]1c1ccccc1` (stereo in doubt; (-)-17a), the results for the Ki at D(1A) dopamine receptor and at D(2) dopamine receptor were 0.88 nM and 0.34 nM, respectively.
For `CCCN(C)[C@@H]1Cc2cc(O)ccc2[C@H]1c1ccccc1` (stereo in doubt; (+)-17b), the Ki on D(1A) dopamine receptor and on D(2) dopamine receptor was greater than 1000 nM each time.
With `C=CCN(C)[C@@H]1Cc2cc(O)ccc2[C@H]1c1ccccc1` (stereo in doubt; (+)-16b), the inhibition constant Ki on D(1A) dopamine receptor and on D(2) dopamine receptor was greater than 1000 nM throughout.
With `C=CCN(C)[C@@H]1Cc2ccc(O)cc2[C@H]1c1ccccc1` (stereo in doubt; (-)-16a), the Ki on D(1A) dopamine receptor amounted to 0.79 nM; on D(2) dopamine receptor, 0.43 nM.
In the case of `CCCN(CCC)[C@@H]1Cc2cc(O)ccc2[C@H]1c1ccccc1` (stereo in doubt; (+)-15b), the inhibition constant (Ki) was 1.4 nM at D(1A) dopamine receptor and greater than 1000 nM on D(2) dopamine receptor.
For `CCCN(CCC)[C@@H]1Cc2ccc(O)cc2[C@H]1c1ccccc1` (stereo in doubt; (-)-15a), in that order: 26.4 nM and 0.84 nM.
Regarding `CCCN(C)[C@@H]1Cc2ccc(O)cc2[C@H]1c1ccccc1` (stereo in doubt; (+)-17a), the Ki at D(1A) dopamine receptor came out at 0.9 nM; at D(2) dopamine receptor it was 0.3 nM.
Regarding `CCCN(C)[C@@H]1Cc2cc(O)ccc2[C@H]1c1ccccc1` (stereo in doubt; (-)-17b), the inhibition constant Ki at D(1A) dopamine receptor and on D(2) dopamine receptor was greater than 1000 nM each time.
As to `C=CCN(C)[C@@H]1Cc2cc(O)ccc2[C@H]1c1ccccc1` (stereo in doubt; (-)-16b), the Ki on D(1A) dopamine receptor and at D(2) dopamine receptor was greater than 1000 nM throughout.
As for `N[C@@H]1Cc2ccc(O)cc2[C@H]1c1ccccc1` (stereo in doubt; (-)-14a), the Ki worked out at 34.5 nM at D(1A) dopamine receptor and 0.89 nM on D(2) dopamine receptor.

In general, Ki refers to the dissociation constant of the complex between target and ligand, obtained from inhibition or displacement.
